Publication PMC3962796 (Environmental science & technology, 2013)
Where two headings read alike, the source gives them in different places.

Legend:
[1] = assay type: in vivo, male Sprague-Dawley rats; settings: for half-life: male, Sprague-Dawley, rat, inhaled or intranasal, 1.8 ug
Summary of the method: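 Male Sprague-Dawley rats (237.6 ± 1.6 g; n=4/group) were exposed nose-only to test compound vapor. The vapor came from air at 4.0 L/min bubbled through the neat compound at 25.0°C, then diluted to 10.0 L/min. Exposure was 1 h, a 1 h break, then 1 h. Shams breathed filtered air. Rats were killed 0, 4 and 8 h post exposure, shams at 2 and 6 h. Lung, liver and serum were PLE-extracted and analysed by GC-MS SIM. Results were blank/surrogate-corrected and lipid-normalized. Analysis used t-tests (p<0.05) and Gauss-Newton non-linear regression.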

[2] = cited from earlier work; for half-life after inhalation exposure (tissues overall): administered as part of Aroclor mixture, same duration of inhalation exposure, Figure S2
[3] = two-component exponential decay; blood, liver and muscle; intravenous; cited from earlier work
[4] = first order model fit, lipid weight basis

## Oc1ccc(-c2cccc(Cl)c2)cc1Cl [4-OH-CB11, 3,3′-dichlorobiphenyl-4-ol]
[1]; 0 h post exposure
  ratio of 4-OH-CB11 to CB11 in liver: 0.7±0.0
[1]; 4 h group vs sentinel rats
  mean liver 4-OH-CB11 level relative to sentinel rats: 15 fold
[1]; 4 h group vs sham-exposed, not statistically significant
  mean liver 4-OH-CB11 level relative to sham rats: 4 fold
[1]; 4 h post exposure
  ratio of 4-OH-CB11 to CB11 in liver: 0.9±0.2
[1]; 8 h post exposure
  ratio of 4-OH-CB11 to CB11 in liver: 1.1±0.1
[1]; liver of all PCB-exposed animals
  detection of 4-OH-CB11 in liver: detected
[1]; lung samples of exposed rats
  detection of 4-OH-CB11 in lung: not detected
[1]; serum samples of exposed rats
  detection of 4-OH-CB11 in serum: not detected

## Clc1ccccc1-c1ccccc1 [CB1, monochlorobiphenyl]
[2]; Aroclor 1242 vapor inhalation
  level remaining during the inhalation exposure: barely detectable levels

## Clc1ccccc1-c1ccccc1Cl [CB4]
[2]; Aroclor 1242 vapor inhalation
  level remaining during the inhalation exposure: barely detectable levels

## Clc1ccc(-c2ccccc2Cl)cc1 [CB8, 2,4′-Dichlorobiphenyl]
[2]
  half-life after inhalation exposure (tissues overall): 5 to 8 h

## Clc1cccc(-c2cccc(Cl)c2)c1 [CB11, 3,3′-dichlorobiphenyl]
[1]; [4]
  C0 (initial concentration) of CB11 in liver: 73.6 ng/g l.w.
  C0 (initial concentration) of CB11 in serum: 295 ng/g l.w.
[1]; first order model fit, lipid weight basis, inhalation 106 μg/m^3 for 2 h
  C0 (initial concentration) of CB11 in lung: 932 ng/g l.w.
[1]; liver
  half-life: 2.1 h
[1]; lung
  half-life: 1.9 h
[1]; serum
  half-life: 1.8 h

## Clc1ccc(-c2ccc(Cl)cc2)cc1 [CB15, 4,4′-dichlorobiphenyl]
[2]
  half-life after inhalation exposure (tissues overall): 5 to 8 h

## Clc1ccc(-c2ccc(Cl)cc2Cl)cc1 [CB28]
[2]; Aroclor 1242 vapor inhalation, suggests redistribution phase
  time of peak concentration after exposure: 1 h

## Clc1ccc(Cl)c(-c2c(Cl)ccc(Cl)c2Cl)c1Cl [CB136, 2,2′,3,3′,6′6′-hexachlorobiphenyl]
[3]
  t½ of initial fast distribution phase: 1.7 to 10.6 h
  t½ of subsequent slower elimination phase: 55.2 to 406 h

## Clc1cc(Cl)c(-c2cc(Cl)c(Cl)cc2Cl)cc1Cl [CB153]
[3]
  t½ of initial fast distribution phase: 1.7 to 10.6 h
  t½ of subsequent slower elimination phase: 55.2 to 406 h
